Results published in ChEMBL document CHEMBL2021799, “Exploring the interplay of physicochemical properties, membrane permeability and giardicidal activity of some benzimidazole derivatives” (Eur J Med Chem, 2012).
pIC50: −log10 of the molar value. ≈ marks a conversion by molar mass, not a printed value.

Key:
Giardia intestinalis [1] = experiment: Antiparasitic activity against Giardia duodenalis IMSS:0989 after 48 hrs; type: functional, organism-based; conditions: IMSS:0989, 48 h
Outline: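 G. duodenalis trophozoites grown in modified TYI-S-33 with 10% calf serum and bovine bile. 5 × 10⁴ trophozoites incubated 48 h at 37 °C with increasing compound concentrations; DMSO-treated trophozoites as negative control. An aliquot was then subcultured 48 h in fresh drug-free medium, trophozoites counted, and IC50 obtained by Probit analysis.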

Caco-2 [2] = experiment: Apparent permeability from apical to basolateral side of human Caco2 cells at 100 uM up to 90 mins; conditions: caco-2, 1.5 h
[3] = Aqueous solubility of the compound
Caco-2 [4] = experiment: Apparent permeability from basolateral to apical side of human Caco2 cells at 100 uM up to 90 mins; conditions: caco-2, 1.5 h
Caco-2 [5] = experiment: Influx ratio of permeability from basolateral to apical side over apical to basolateral side in human Caco2 cells at 100 uM up to 90 mins; conditions: caco-2, 1.5 h
[6] = Lipophilicity, logkw of the compound by RP-HPLC analysis
[7] = Distribution coefficient, log D of the compound; conditions: octanol/water
Caco-2 [8] = experiment: Efflux ratio of permeability from apical to basolateral side over basolateral to apical side in human Caco2 cells at 100 uM up to 90 mins; conditions: caco-2, 1.5 h
Giardia intestinalis [9] = experiment: Ratio of metronidazole IC50 to compound IC50 for Giardia duodenalis IMSS:0989; type: functional
[10] = aqueous medium, not specified further

Compound	pIC50 (Giardia intestinalis [1])	Papp (Caco-2 [2]) [×10⁻⁶ cm/s]	solubility [3, 10] [ng/mL]	Papp (Caco-2 [4]) [×10⁻⁶ cm/s]	Ratio (Caco-2 [5])	logKw [6]	log1/S ([3]; buffer)	logD [7]	Ratio (Caco-2 [8])	solubility ([3]; buffer) [ng/mL]	Ratio IC50 (Giardia intestinalis [9])
O=C(O)c1ccc2nc(C(F)(F)F)[nH]c2c1	6.76	0.57	189 (≈ 0.819 µM)	0.74	–	–	–	–	–	–	–
COC(=O)c1ccc2[nH]c(C(F)(F)F)nc2c1	5.92	32.7	555 (≈ 2.27 µM)	23	1.42	1.94	5.64	3.52	0.7	–	–
Cn1c(N)nc2cc(Cl)ccc21	6.62	5.21	–	9.57	0.54	3.19	9.12	4.95	1.83	0.1 (≈ 0.000551 µM)	–
Cn1c(C(F)(F)F)nc2cc(C(=O)O)ccc21	5.56	9.83	10900 (≈ 44.6 µM)	7.25	1.35	1.47	4.35	2.98	0.74	–	–
Cn1c(C(F)(F)F)nc2ccc(C(=O)O)cc21	6.48	5.09	98700 (≈ 404 µM)	4.65	1.09	1.13	3.39	3.7	0.91	–	–
COC(=O)c1ccc2c(c1)nc(C(F)(F)F)n2C	5.61	26.7	281 (≈ 1.09 µM)	23.9	1.11	2.05	5.96	3.65	0.89	–	–
COC(=O)c1ccc2nc(C(F)(F)F)n(C)c2c1	5.42	39.2	85.9 (≈ 0.333 µM)	21.8	1.8	2.24	6.47	3.86	0.55	–	–
CCN(CC)C(=O)COC(=O)c1ccc2c(c1)nc(C(F)(F)F)n2C	6.88	21.9	40.1 (≈ 0.112 µM)	11	1.99	2.4	6.94	4.06	0.5	–	–
CCN(CC)C(=O)COC(=O)c1ccc2nc(C(F)(F)F)n(C)c2c1	6.33	15.4	57.2 (≈ 0.16 µM)	13	1.17	2.29	6.62	2.81	0.84	–	–
CNC(=O)c1ccc2[nH]c(C(F)(F)F)nc2c1	6.49	–	87800 (≈ 361 µM)	–	–	1.21	3.6	2.68	–	–	–
CNC(=O)c1ccc2nc(C(F)(F)F)n(C)c2c1	6.68	14.6	29600 (≈ 115 µM)	8.98	1.62	1.33	3.93	3.92	0.61	–	–
CSc1nc2ccccc2n1C	7.48	7.12	1140 (≈ 6.39 µM)	9.57	0.74	1.78	5.19	3.33	1.34	–	–
Cn1c(S)nc2ccccc21	7.74	8.14	36000 (≈ 219 µM)	14.5	0.56	1.23	3.65	2.7	1.78	–	67
Cn1c(S)nc2ccc(Cl)cc21	7.70	14.1	588 (≈ 2.96 µM)	27.2	0.51	1.9	5.59	3.47	1.93	–	27
CSc1nc2ccc(Cl)cc2n1C	6.91	–	–	–	–	–	–	–	–	–	–
